The values below come from ChEMBL document CHEMBL4725282, “Discovery of a Conformationally Constrained Oxazolidinone with Improved Safety and Efficacy Profiles for the Treatment of Multidrug-Resistant Tuberculosis” (J Med Chem, 2020).

Series [1] in a line: Stability in human liver microsome at 1 uM measured after 30 mins in absence of NADPH by LC-MS/MS analysis. The class given is ADME. Particulars: liver microsomes, read-out: Stabilty. The essentials:
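Liver microsomes (male CD-1 mouse or pooled human), 1 mg/mL protein, compound 1 µM, 37°C with shaking. Started with 1 mM NADPH or run without cofactor. Quenched with ice-cold ACN/MeOH containing internal standard. Parent quantified by LC-MS/MS; 30 min concentration normalised to time zero.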
For orientation: Microsomes from liver hold many membrane-bound enzymes, among them those of drug oxidation.

Another series has as its target Cytochrome P450 2D6 (Homo sapiens, UniProt P10635). Description: Inhibition of CYP2D6 in human liver microsomes after 20 mins by LC-MS/MS analysis. In kind it is ADME. A digest of the protocol:
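Human liver microsomes (0.2 mg/mL) in phosphate buffer, 20 min incubation with compound at 0.1-50 μM alongside isoform-specific substrates and a positive control. Substrate remaining monitored by LC-MS/MS at each concentration; IC50 derived.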

Series [2] is described as follows: Genotoxicity in CHO-WBL cells assessed as chromosome aberration at 20 to 150 ug/ml measured after 20 hrs in presence of S9 fraction by Giemsa staining based. The class given is toxicity, subcellular, Cricetulus griseus. To be noted: chinese hamster, s9, 20 h, dose 20-150 µg/ml. The essentials:
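CHO-WBL cells in McCoy's 5A with 10% FBS, seeded 20-24 h before treatment. Compound in DMSO, with or without serum-free S-9 mix. Treatment either 3 h, then HBSS wash and 17 h further culture, or 20 h; harvest at 20 h from treatment start. Colcemid 0.1 μg/mL for the final 2 h, hypotonic KCl, methanol:acetic acid fixation, Giemsa stain. 300 metaphases per concentration (150 per duplicate flask) scored.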

The nature of series [3]: Toxicity in female Sprague-Dawley rat assessed as body weight loss at 50 to 450 mg/kg/day, po administered for 4 weeks measured at 1 week interval. In kind it is organism-based. Particulars: in vivo, 672 h, dose 50-450 mg/kg/day. The essentials:
(§1)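 SD rats, 6-7 weeks, 12 male and 12 female per group. Oral dosing once daily at 50, 150 or 450 mg/kg/day or vehicle for 4 weeks, then 2-week recovery. 8 per sex dissected after last dose, remaining 4 per sex after 14-day recovery. Body weight, urine, food intake and clinical signs monitored.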

Series [4] can be described thus: Toxicity in female Sprague-Dawley rat assessed as changes in neuropsychic symptoms at 50 to 450 mg/kg/day, po administered for 4 weeks measured during last 24 hrs of treatment period. The class given is organism-based. Particulars: in vivo, 672 h, dose 50-450 mg/kg/day. The essentials: (§2)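 SD rats, 6-7 weeks old (96 in total), split into vehicle, 50, 150 and 450 mg/kg/day groups of 12 females and 12 males each, given oral doses once daily for 4 weeks, then 2 weeks of recovery. Mortality, body weight, food intake, eyes, urine and neuropsychic signs were observed. Organ and bone marrow histopathology was done on 8 rats per sex per group after the last dose and on the remaining 4 per sex after 14 days of recovery.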

Series [5] in a line: Toxicity in female Sprague-Dawley rat assessed as abnormalities in urine at 50 to 450 mg/kg/day, po administered for 4 weeks followed by 2 week recovery period measured within last 7 days of recover period. The class given is organism-based. Particulars: in vivo, 672 h, dose 50-450 mg/kg/day. A digest of the protocol: as §1
A short description of series [6]: Toxicity in female Sprague-Dawley rat assessed as histopathological changes at 50 to 450 mg/kg/day, po administered for 4 weeks followed by 2 week recovery period. The class given is organism-based. To be noted: in vivo, 672 h, dose 50-450 mg/kg/day. A digest of the protocol:
as §2

A short description of series [7]: Toxicity in female Sprague-Dawley rat assessed as histopathological changes in bone marrow at 450 mg/kg/day, po administered for 4 weeks followed by 2 week recovery period. The class given is organism-based. To be noted: in vivo, 672 h. A digest of the protocol: as §2
Series [8] is described as follows: Toxicity in male Sprague-Dawley rat assessed as mortality at 50 to 450 mg/kg/day, po administered for 4 weeks followed by 2 week recovery period. The class given is organism-based. To be noted: in vivo, 672 h, dose 50-450 mg/kg/day.
Series [9] can be described thus: Toxicity in male Sprague-Dawley rat assessed as effect on food consumption at 50 to 450 mg/kg/day, po administered for 4 weeks followed by 2 week recovery period measured at 1 week interval. In kind it is organism-based. To be noted: in vivo, 672 h, dose 50-450 mg/kg/day.
Series [10] is described as follows: Toxicity in male Sprague-Dawley rat assessed as ophthalmic changes at 50 to 450 mg/kg/day, po administered for 4 weeks followed by 2 week recovery period measured within 7 days of post recover period. The class given is organism-based. Particulars: in vivo, 672 h, dose 50-450 mg/kg/day.
Series [11] in a line: Toxicity in male Sprague-Dawley rat assessed as abnormalities in urine at 50 to 450 mg/kg/day, po administered for 4 weeks followed by 2 week recovery period measured within last 7 days of recover period. In kind it is organism-based. Particulars: in vivo, 672 h, dose 50-450 mg/kg/day. A digest of the protocol: as §2
Series [12] in a line: Toxicity in male Sprague-Dawley rat assessed as histopathological changes in bone marrow at 450 mg/kg/day, po administered for 4 weeks followed by 2 week recovery period. The class given is organism-based. To be noted: in vivo, 672 h.
Series [13] can be described thus: Toxicity in male Sprague-Dawley rat assessed as changes in neuropsychic symptoms at 50 to 450 mg/kg/day, po administered for 4 weeks measured during last 24 hrs of treatment period. In kind it is organism-based. To be noted: in vivo, 672 h, dose 50-450 mg/kg/day.
The nature of series [14]: Toxicity in male Sprague-Dawley rat assessed as histopathological changes at 50 to 450 mg/kg/day, po administered for 4 weeks measured post last dose. In kind it is organism-based. Particulars: in vivo, 672 h, dose 50-450 mg/kg/day.
Series [15] in a line: Toxicity in male Sprague-Dawley rat assessed as change in mean platelet volume at 50 mg/kg/day, po administered for 4 weeks followed by 2 week recovery period (Rvb =7.0 +/- 0.4 fL). Particulars: in vivo, 672 h. In kind it is organism-based.
The nature of series [16]: Toxicity in female Sprague-Dawley rat assessed as change in reticulocyte level at 50 mg/kg/day, po administered for 4 weeks followed by 2 week recovery period (Rvb =2.85 +/- 0.53 %). The class given is organism-based. Particulars: in vivo, 672 h.
Series [17] is described as follows: Toxicity in male Sprague-Dawley rat assessed as change in reticulocyte level at 50 mg/kg/day, po administered for 4 weeks followed by 2 week recovery period (Rvb =2.48 +/- 0.34 %). The class given is organism-based. Particulars: in vivo, 672 h.
Series [18] in a line: Toxicity in male Sprague-Dawley rat assessed as change in neutrophil level at 50 mg/kg/day, po administered for 4 weeks followed by 2 week recovery period (Rvb =15.9 +/- 3.4 %). The class given is organism-based. Particulars: in vivo, 672 h.
Series [19] can be described thus: Toxicity in male Sprague-Dawley rat assessed as change in platelet count at 150 mg/kg/day, po administered for 4 weeks followed by 2 week recovery period (Rvb =1077 +/- 117 10^9/L). To be noted: in vivo, 672 h. In kind it is organism-based.
A short description of series [20]: Toxicity in male Sprague-Dawley rat assessed as change in reticulocyte level at 150 mg/kg/day, po administered for 4 weeks followed by 2 week recovery period (Rvb =2.48 +/- 0.34 %). The class given is organism-based. Particulars: in vivo, 672 h.
A short description of series [21]: Toxicity in male Sprague-Dawley rat assessed as change in lymphocyte level at 150 mg/kg/day, po administered for 4 weeks followed by 2 week recovery period (Rvb =77.4 +/- 3.7 %). The class given is organism-based. Particulars: in vivo, 672 h.
Series [22] can be described thus: Toxicity in male Sprague-Dawley rat assessed as change in white blood cell count at 450 mg/kg/day, po administered for 4 weeks followed by 2 week recovery period (Rvb =6.12 +/- 1.10 10^9/L). Particulars: in vivo, 672 h. The class given is organism-based. A digest of the protocol: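 SD rats aged 6-7 weeks, 24 per group (12 female, 12 male): vehicle, 50, 150 or 450 mg/kg/day given orally once daily for 4 weeks, then 2-week recovery. 8 per sex per group dissected after the last dose and 4 per sex after 14-day recovery. Hematology included WBC count, reported as mean ± SD (n = 12), compared with vehicle.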

Series [23] can be described thus: Toxicity in male Sprague-Dawley rat assessed as change in red blood cell count at 450 mg/kg/day, po administered for 4 weeks followed by 2 week recovery period (Rvb =7.86 +/- 0.32 10^12/L). In kind it is organism-based. Particulars: in vivo, 672 h.

The structures appear in SMILES notation. Some results are limits rather than exact numbers.

Sequence of Cytochrome P450 2D6 (P10635 whole entry, canonical isoform): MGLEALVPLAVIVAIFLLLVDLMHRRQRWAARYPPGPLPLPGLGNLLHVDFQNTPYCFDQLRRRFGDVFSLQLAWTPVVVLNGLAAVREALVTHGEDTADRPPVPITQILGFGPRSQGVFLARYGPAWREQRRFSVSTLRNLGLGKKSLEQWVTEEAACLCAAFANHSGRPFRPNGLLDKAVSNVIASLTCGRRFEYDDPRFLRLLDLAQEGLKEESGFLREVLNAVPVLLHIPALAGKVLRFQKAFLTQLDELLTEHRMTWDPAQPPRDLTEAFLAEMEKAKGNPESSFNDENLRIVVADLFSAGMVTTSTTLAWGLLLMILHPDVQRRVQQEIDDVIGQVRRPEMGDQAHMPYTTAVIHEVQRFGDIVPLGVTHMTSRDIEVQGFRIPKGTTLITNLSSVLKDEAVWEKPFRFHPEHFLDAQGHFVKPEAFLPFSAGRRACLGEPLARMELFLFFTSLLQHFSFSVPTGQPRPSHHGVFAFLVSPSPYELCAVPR

As to `CC(=O)NC[C@@H]1OC(=O)N2c3cc(F)c(N4CCSCC4)cc3OC[C@@H]12`, the remaining at 0.5 h, 1 µM in series [1] was 81.5%. The IC50 (in general, the concentration needed to halve the response being measured) on Cytochrome P450 2D6 was greater than 50 µM. Further, the Activity result in series [2], in series [3], in series [4], in [5], in series [6] and in series [7] was “Non-Toxic” throughout. For the same compound, the Activity entry in series [8], in series [9], in series [10], in [11], in [12] and in series [13] was “Non-Toxic” throughout. The Activity result is reported as “Non-Toxic” in series [14]; 7 fL in series [15]; 3.25% in series [16]; 2.97% in series [17]; 13% in series [18]; 998 10^9/L in [19]. In addition, the Activity is on record as 3.15% in series [20], 77.3% in series [21], 5.06 10^9/L in [22] and 7.46 10^12/L in [23].
